According to paper PMC3787807 (Journal of Natural Products, 2013):

Tests used:
TgACTI (T. gondii actin) = TgACTI (T. gondii actin) (Toxoplasma gondii, UniProt P53476); assay: Ninety-degree light scattering of TgACTI polymerization; assay type: biochemical; conditions: 5 μM TgACTI in F-buffer, compounds at 0.25, 1 or 2 μM, 9000 s
Outline: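 Baculovirus-expressed N-His TgACTI was Ni-NTA purified, dialysed into G buffer (pH 8.0, 0.2 mM ATP) and spun at 100000g to remove aggregates. It was held at 5 μM in G buffer at 21 °C, with ex/em 310 nm. After a steady baseline, 10× F buffer (500 mM KCl, 20 mM MgCl2, 10 mM ATP) went in at 1/10 volume with compound or DMSO control. Scatter counted for 9000 s.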

T. gondii = assay: Inhibition of T. gondii proliferation; assay type: cell-based, Toxoplasma gondii; conditions: T. gondii growth on HFF monolayers
Outline: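 β-gal-expressing parasites preincubated 30 min with compound dilutions in DMEM/10% FBS/gentamicin with 0.2% DMSO, then seeded at 500/well onto confluent HFF. Compound kept continuously or washed out after 2 or 48 h. After 72 h at 37 °C, 5% CO2, cells lysed and given chlorophenol red-β-D-galactopyranoside substrate. A570 normalised to untreated. EC50 from variable-slope log(inhibitor)–response fits, three experiments (n = 4 replicates).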

human cells = conditions: read-out: EC50, growth inhibition of human cells; cited from earlier work

Chain of TgACTI (T. gondii actin) (P53476 whole entry): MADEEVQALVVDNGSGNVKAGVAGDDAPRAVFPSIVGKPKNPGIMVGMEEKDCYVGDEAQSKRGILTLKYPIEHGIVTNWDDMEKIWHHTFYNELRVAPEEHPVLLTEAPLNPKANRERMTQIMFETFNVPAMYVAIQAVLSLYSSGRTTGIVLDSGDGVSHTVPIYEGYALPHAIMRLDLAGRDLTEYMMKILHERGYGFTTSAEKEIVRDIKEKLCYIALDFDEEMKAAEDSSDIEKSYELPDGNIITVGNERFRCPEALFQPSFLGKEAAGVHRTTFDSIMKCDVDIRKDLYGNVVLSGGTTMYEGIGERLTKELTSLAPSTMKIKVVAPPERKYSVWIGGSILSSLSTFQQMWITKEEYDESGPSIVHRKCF

In the case of C/C1=C\[C@H](C)C[C@H](C)OC(=O)C[C@H](c2ccc(O)cc2)NC(=O)[C@@H](Cc2c(Br)[nH]c3ccccc23)N(C)C(=O)[C@H](C)NC(=O)[C@@H](C)C1 [compound 1, Jasplakinolide, reference compound], the “TgACTI polymerization (light scattering)” value (TgACTI (T. gondii actin)) is reported as “promote actin polymerization”.

With CO[C@@H]1C(=O)O[C@H](C)[C@H](C)/C=C(\C)C[C@H](C)C(=O)N[C@@H](C)C(=O)N(C)[C@H](Cc2c[nH]c3ccccc23)C(=O)N[C@H]1c1ccc(O)cc1 [compound 2, chondramide A] the “TgACTI polymerization (light scattering)” value (TgACTI (T. gondii actin)) was “promote actin polymerization”.

In the case of CO[C@@H]1C(=O)O[C@H](C)[C@H](C)/C=C(\C)C[C@H](C)C(=O)N[C@@H](C)C(=O)N(C)[C@H](Cc2c[nH]c3ccccc23)C(=O)N[C@H]1c1ccccc1 [2a, synthetic chondramide A], the “TgACTI polymerization (light scattering)” value (TgACTI (T. gondii actin)) is reported as “promote actin polymerization”.

In the case of CO[C@@H]1C(=O)O[C@H](C)[C@H](C)/C=C(\C)C[C@H](C)C(=O)N[C@@H](C)C(=O)N(C)[C@H](Cc2c[nH]c3ccccc23)C(=O)N[C@H]1c1ccc(C(N)=O)cc1 [2k], the “activity against the parasite (in words)” value (T. gondii) is given as “eliminated activity against the parasite” and the EC50 (human cells) is given as about 1.4 µM.
